# Like-named read-outs stand apart in the source and are kept apart here.
# Experiments:
# [1] = target: CRBN (Homo sapiens, UniProt Q96SW2); test: Immunoblot of CRBN in MM.1S cells; type: cell-based
# [2] = target: T1, KEAP1 (Homo sapiens, UniProt Q14145); test: Immunoblot of KEAP1 degradation in WT and CRBN−/− MM.1S cells; type: cell-based; settings: for KEAP1 degradation in CRBN knockout cells: CRBN−/− MM.1S cells; for KEAP1 degradation in CRBN knockout cells / KEAP1 degradation in wildtype cells: 5 μM, 2-hour treatment; for KEAP1 degradation: MM.1S cells; for KEAP1 degradation in wildtype cells: wildtype MM.1S cells
# Target sequence in this assay (Q14145 whole entry): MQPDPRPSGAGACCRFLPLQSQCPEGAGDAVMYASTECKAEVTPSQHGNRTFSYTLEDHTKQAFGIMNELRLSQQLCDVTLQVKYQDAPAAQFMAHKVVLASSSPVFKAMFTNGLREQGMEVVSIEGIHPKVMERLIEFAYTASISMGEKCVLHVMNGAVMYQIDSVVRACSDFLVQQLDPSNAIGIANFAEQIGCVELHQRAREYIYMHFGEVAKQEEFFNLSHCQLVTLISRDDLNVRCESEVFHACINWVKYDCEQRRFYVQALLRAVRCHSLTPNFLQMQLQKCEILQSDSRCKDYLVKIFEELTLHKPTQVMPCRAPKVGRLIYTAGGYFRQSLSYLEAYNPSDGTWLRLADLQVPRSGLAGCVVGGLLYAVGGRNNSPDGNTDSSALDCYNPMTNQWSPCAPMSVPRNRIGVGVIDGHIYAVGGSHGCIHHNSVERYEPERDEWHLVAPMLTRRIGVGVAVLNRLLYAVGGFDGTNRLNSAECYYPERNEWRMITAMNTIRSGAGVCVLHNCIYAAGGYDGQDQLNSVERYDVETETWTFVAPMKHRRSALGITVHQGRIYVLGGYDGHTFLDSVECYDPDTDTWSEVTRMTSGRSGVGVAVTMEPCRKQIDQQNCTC
# [3] = test system: OVCAR8 cells; test: Proteomics profiling of KEAP1-CRBN PROTACs; type: cell-based, human; settings: legend: MM.1S cells, 5 h, 5 μM
# [4] = target: BRD4 (Homo sapiens, UniProt O60885); test: Immunoblot of BRD4 degradation in MM.1S cells; type: cell-based; settings: for cellular degradation of BRD4, linker library: 16 h
# Method in brief: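 MM.1S cells were treated with test compound for 16 h (24 h in the initial screen). For rescue, cells were pretreated 2 h with 10 μM KEAP1 inhibitor, 10 μM JQ1 or 1 μM MLN4924. Lysates in RIPA were BCA-normalised, run on 4–12% gels and blotted to PVDF with IRDye secondaries. BRD4 bands were quantified relative to β-actin. Two independent experiments.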
# [5] = test system: MM.1S cells; test: Antiproliferation assay; type: cell-based; settings: Homo sapiens, MM1.S, 72 h, read-out: anti-proliferative effect
# Method in brief: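 MM.1S cells (RPMI, 10% FBS, 1% Pen/Strep, 37°C, 5% CO2) seeded at 10000 cells/well and grown 12 h, then exposed to test compound for 72 h. Viability read by CellTiter-Glo luminescence. Dose-response curves fitted by non-linear regression. Mean ± SEM of three technical replicates; representative of two independent experiments.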
# [6] = target: T1, KEAP1; test: KEAP1-NRF2 displacement TR-FRET assay; type: binding
# Target sequence in this assay (Q14145 321-609): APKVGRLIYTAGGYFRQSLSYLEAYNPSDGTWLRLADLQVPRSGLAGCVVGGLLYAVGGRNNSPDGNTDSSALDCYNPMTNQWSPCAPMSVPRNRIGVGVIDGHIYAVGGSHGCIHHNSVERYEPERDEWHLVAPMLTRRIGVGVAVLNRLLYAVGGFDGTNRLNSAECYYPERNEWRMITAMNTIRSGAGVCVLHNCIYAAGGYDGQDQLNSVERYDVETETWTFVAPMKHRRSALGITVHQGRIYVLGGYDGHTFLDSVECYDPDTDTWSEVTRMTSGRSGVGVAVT
# [7] = target: KEAP1-BRD4BD2 (Homo sapiens, UniProt O60885+Q14145); test: KEAP1-BRD4BD2 dimerization TR-FRET assay; type: biochemical
# Sequence of KEAP1-BRD4BD2 (Q14145 321-609 limits assumed, other chains not shown): as the sequence (Q14145 321-609) above
# Method in brief: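 TR-FRET mix: 200 nM biotinylated human BRD4BD2, 200 nM Alexa Fluor 647-labelled human KEAP1 (residues 321–609, insect-cell expressed, SpyCatcher-labelled) and 2 nM Eu-streptavidin. Buffer was 50 mM Tris pH 8.0, 200 mM NaCl, 0.1% Pluronic F-68, 0.5% BSA and 1 mM TCEP; compound was titrated. After 15 min at room temperature, excitation was 337 nm and the 665/620 nm ratio was read over thirty 200-s cycles. Mean ± SD of ≥3 technical replicates; two independent experiments.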
# Sequence of CRBN (Q96SW2 whole entry): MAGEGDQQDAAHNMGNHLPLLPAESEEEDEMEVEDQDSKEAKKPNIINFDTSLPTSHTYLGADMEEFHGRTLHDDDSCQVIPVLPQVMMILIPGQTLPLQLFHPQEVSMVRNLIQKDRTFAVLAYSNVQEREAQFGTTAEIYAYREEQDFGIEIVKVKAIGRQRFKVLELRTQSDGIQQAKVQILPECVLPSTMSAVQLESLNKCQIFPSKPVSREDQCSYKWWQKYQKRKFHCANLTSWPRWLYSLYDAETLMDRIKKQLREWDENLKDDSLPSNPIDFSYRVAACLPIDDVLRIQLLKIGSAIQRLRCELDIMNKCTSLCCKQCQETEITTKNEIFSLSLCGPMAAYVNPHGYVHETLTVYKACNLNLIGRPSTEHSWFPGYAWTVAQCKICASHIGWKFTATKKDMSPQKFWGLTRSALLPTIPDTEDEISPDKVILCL
compound,measurement,setting,value
"COc1cc([C@@H](CC(=O)O)c2ccc(C)c(CN3C[C@@H](C)Oc4cc(CCCCCCNC(=O)COc5cc6c7c(cccc7c5)C(=O)N(C5CCC(=O)NC5=O)C6=O)ccc4S3(=O)=O)c2)cc2nnn(C)c12 (stereo partly drawn) [NJH-04–087, (3S)-3-(3-(((4R)-7-(6-(2-((2-(2,6-dioxopiperidin-3-yl)-1,3-dioxo-2,3-dihydro-1H-benzo[de]isoquinolin-5-yl)oxy)acetamido)hexyl)-4-methyl-1,1-dioxido-3,4-dihydro-2H-benzo[b][1,4,5]oxathiazepin-2-yl)methyl)-4-methylphenyl)-3-(7-methoxy-1-methyl-1H-benzo[d][1,2,3]triazol-5-yl)propanoic acid]",effect on CRBN,[1],spared CRBN
same,KEAP1 degradation in CRBN knockout cells,[2],not CRBN^−/− MM.1S cells
same,KEAP1 degradation,[2],rapid degradation of KEAP1
same,KEAP1 degradation in wildtype cells,[2],observed KEAP1 degradation
same,selectivity of degradation across the proteome,[3],selective for inducing degradation of KEAP1 across the proteome and does not degrade any zinc finger proteins
"CCOC(=O)C[C@@H](c1ccc(C)c(CN2C[C@@H](C)Oc3cc(CCCCCCNC(=O)C[C@@H]4N=C(c5ccc(Cl)cc5)c5c(sc(C)c5C)-n5c(C)nnc54)ccc3S2(=O)=O)c1)c1cc(OC)c2c(c1)nnn2C [NJH-05–146, Ethyl (S)-3-(3-(((R)-7-(6-(2-((S)-4-(4-chlorophenyl)-2,3,9-trimethyl-6H-thieno[3,2-f][1,2,4]triazolo[4,3-a][1,4]diazepin-6-yl)acetamido)hexyl)-4-methyl-1,1-dioxido-3,4-dihydro-2H-benzo[b][1,4,5]oxathiazepin-2-yl)methyl)-4-methylphenyl)-3-(7-methoxy-1-methyl-1H-benzo[d][1,2,3]triazol-5-yl)propanoate]",activity at prolonged timepoints,[4],inactive even at prolonged timepoints
same,"BRD4 degradation, negative control","[4]; MM.1S cells, 16-hour treatment at 0.1, 1, and 10 μM",did not result in degradation of BRD4
same,IC50,[5],> 10 µM
same,KEAP1 binding / engagement in TR-FRET Nrf2 peptide displacement assay,[6],did not bind KEAP1
"COc1cc(C(CC(=O)O)c2ccc(C)c(CN(C)S(=O)(=O)c3ccc(OCCCCCCNC(=O)C[C@@H]4N=C(c5ccc(Cl)cc5)c5c(sc(C)c5C)-n5c(C)nnc54)cc3)c2)cc2nnn(C)c12 (stereo partly drawn) [DGY-05–089, 3-(3-(((4-((6-(2-((S)-4-(4-chlorophenyl)-2,3,9-trimethyl-6H-thieno[3,2-f][1,2,4]triazolo[4,3-a][1,4]diazepin-6-yl)acetamido)hexyl)oxy)-N-methylphenyl)sulfonamido)methyl)-4-methylphenyl)-3-(7-methoxy-1-methyl-1H-benzo[d][1,2,3]triazol-5-yl)propanoic acid]",BRD4 degradation,"[4]; MM.1S cells, 24 h",failed to degrade BRD4
same,KEAP1-BRD4BD2 ternary complex formation / dimerization,[7],did not induce ternary complex formation
same,IC50,"[6]; read-out: IC50, KEAP1-NRF2 TR-FRET displacement",0.147 µM
"COc1cc([C@H](CC(=O)O)c2ccc(C)c(CN3C[C@@H](C)Oc4cc(CCCCCCNC(=O)C[C@@H]5N=C(c6ccc(Cl)cc6)c6c(sc(C)c6C)-n6c(C)nnc65)ccc4S3(=O)=O)c2)cc2nnn(C)c12 [DGY-06–177-pk1, (R)-3-(3-(((R)-7-(6-(2-((S)-4-(4-chlorophenyl)-2,3,9-trimethyl-6H-thieno[3,2-f][1,2,4]triazolo[4,3-a][1,4]diazepin-6-yl)acetamido)hexyl)-4-methyl-1,1-dioxido-3,4-dihydro-2H-benzo[b][1,4,5]oxathiazepin-2-yl)methyl)-4-methylphenyl)-3-(7-methoxy-1-methyl-1H-benzo[d][1,2,3]triazol-5-yl)propanoic acid]",concentration at which KEAP1-BRD4BD2 dimerization is induced,[7],~ 10 μM
"COc1cc([C@@H](CC(=O)O)c2ccc(C)c(CN3C[C@@H](C)Oc4cc(CCCCCCNC(=O)COc5cccc6c5C(=O)N(C5CCC(=O)NC5=O)C6=O)ccc4S3(=O)=O)c2)cc2nnn(C)c12 (stereo partly drawn) [NJH-04–086, (3S)-3-(3-(((4R)-7-(6-(2-((2-(2,6-dioxopiperidin-3-yl)-1,3-dioxoisoindolin-4-yl)oxy)acetamido)hexyl)-4-methyl-1,1-dioxido-3,4-dihydro-2H-benzo[b][1,4,5]oxathiazepin-2-yl)methyl)-4-methylphenyl)-3-(7-methoxy-1-methyl-1H-benzo[d][1,2,3]triazol-5-yl)propanoic acid]",effect on CRBN,[1],spared CRBN
same,KEAP1 degradation in CRBN knockout cells,[2],not CRBN^−/− MM.1S cells
same,KEAP1 degradation,[2],rapid degradation of KEAP1
same,KEAP1 degradation in wildtype cells,[2],observed KEAP1 degradation
same,selectivity of degradation across the proteome,[3],clear degradation of KEAP1 and a few zinc finger proteins
"COc1cc([C@@H](CC(=O)O)c2ccc(C)c(CN3C[C@@H](C)Oc4cc(CCCOCCNC(=O)C[C@@H]5N=C(c6ccc(Cl)cc6)c6c(sc(C)c6C)-n6c(C)nnc65)ccc4S3(=O)=O)c2)cc2nnn(C)c12 [NJH-05–141, (S)-3-(3-(((R)-7-(3-(2-(2-((S)-4-(4-chlorophenyl)-2,3,9-trimethyl-6H-thieno[3,2-f][1,2,4]triazolo[4,3-a][1,4]diazepin-6-yl)acetamido)ethoxy)propyl)-4-methyl-1,1-dioxido-3,4-dihydro-2H-benzo[b][1,4,5]oxathiazepin-2-yl)methyl)-4-methylphenyl)-3-(7-methoxy-1-methyl-1H-benzo[d][1,2,3]triazol-5-yl)propanoic acid]","cellular degradation of BRD4, linker library",[4]; MM.1S cells,showed cellular degradation of BRD4 to a similar level to DGY-06–177-pk2
"COc1cc([C@@H](CC(=O)O)c2ccc(C)c(CN3C[C@@H](C)Oc4cc(CCCCCCNC(=O)COc5cc6c7c(cccc7c5)C(=O)N(C5CCC(=O)N(C)C5=O)C6=O)ccc4S3(=O)=O)c2)cc2nnn(C)c12 (stereo partly drawn) [NJH-04–202, (3S)-3-(7-methoxy-1-methyl-1H-benzo[d][1,2,3]triazol-5-yl)-3-(4-methyl-3-(((4R)-4-methyl-7-(6-(2-((2-(1-methyl-2,6-dioxopiperidin-3-yl)-1,3-dioxo-2,3-dihydro-1H-benzo[de]isoquinolin-5-yl)oxy)acetamido)hexyl)-1,1-dioxido-3,4-dihydro-2H-benzo[b][1,4,5]oxathiazepin-2-yl)methyl)phenyl)propanoic acid]","KEAP1 degradation, negative control","[2]; WT MM.1S cells, 4 h",did not induce KEAP1 degradation
"COc1cc([C@@H](CC(=O)O)c2ccc(C)c(CN3C[C@@H](C)Oc4cc(CCCCNC(=O)C[C@@H]5N=C(c6ccc(Cl)cc6)c6c(sc(C)c6C)-n6c(C)nnc65)ccc4S3(=O)=O)c2)cc2nnn(C)c12 [NJH-05–138, (S)-3-(3-(((R)-7-(4-(2-((S)-4-(4-chlorophenyl)-2,3,9-trimethyl-6H-thieno[3,2-f][1,2,4]triazolo[4,3-a][1,4]diazepin-6-yl)acetamido)butyl)-4-methyl-1,1-dioxido-3,4-dihydro-2H-benzo[b][1,4,5]oxathiazepin-2-yl)methyl)-4-methylphenyl)-3-(7-methoxy-1-methyl-1H-benzo[d][1,2,3]triazol-5-yl)propanoic acid]","cellular degradation of BRD4, linker library",[4]; MM.1S cells,showed cellular degradation of BRD4 to a similar level to DGY-06–177-pk2
"COc1cc(C(CC(=O)O)c2ccc(C)c(CN3C[C@@H](C)Oc4cc(CCCCCCNC(=O)C[C@@H]5N=C(c6ccc(Cl)cc6)c6c(sc(C)c6C)-n6c(C)nnc65)ccc4S3(=O)=O)c2)cc2nnn(C)c12 (mixture of isomers) [DGY-06–177, 3-(3-(((R)-7-(6-(2-((S)-4-(4-chlorophenyl)-2,3,9-trimethyl-6H-thieno[3,2-f][1,2,4]triazolo[4,3-a][1,4]diazepin-6-yl)acetamido)hexyl)-4-methyl-1,1-dioxido-3,4-dihydro-2H-benzo[b][1,4,5]oxathiazepin-2-yl)methyl)-4-methylphenyl)-3-(7-methoxy-1-methyl-1H-benzo[d][1,2,3]triazol-5-yl)propanoic acid]",concentration at which hook effect is exhibited,"[4]; MM.1S cells, 24 h",5 µM
same,concentration of maximal BRD4 degradation,"[4]; MM.1S cells, 24 h",1 µM
same,concentration at which KEAP1-BRD4BD2 dimerization is promoted,[7],approximately 100 nM
same,IC50,[6],0.145 µM
